Results as given in ChEMBL document CHEMBL1687800, “Emergence of metallo-β-lactamase NDM-1-producing multidrug-resistant Escherichia coli in Australia” (2010).
Converted amounts (≈) assume the structure as drawn.

Key:
Format in all cases: functional
Escherichia coli [1] = assay: Antibacterial activity against Escherichia coli TOP10
Outline: (§1)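 MICs of β-lactams read by Etest on Mueller-Hinton agar plates incubated at 37°C, with susceptibility categories assigned according to CLSI guidelines. Strains tested were a clinical urine isolate (E. coli 271), E. coli TOP10 carrying recombinant plasmid p271A expressing NDM-1, and the TOP10 reference strain.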

Escherichia coli [2] = assay: Antibacterial activity against Escherichia coli isolate 271; outline: as §1
Escherichia coli [3] = assay: Antibacterial activity against Escherichia coli TOP10 expressing metallo-beta-lactamase NDM-1; outline: as §1

Structure (SMILES) | MIC (Escherichia coli [1]) [µg/mL] | MIC (Escherichia coli [2]) [µg/mL] | MIC (Escherichia coli [3]) [µg/mL]
C[C@@H](O)[C@H]1C(=O)N2C(C(=O)O)=C(S[C@@H]3CN[C@H](C(=O)N(C)C)C3)[C@H](C)[C@H]12 [MEROPENEM] | 0.06 (≈ 0.156 µM) | 16 (≈ 41.7 µM) | 3 (≈ 7.82 µM)
CC1(C)S[C@@H]2[C@H](NC(=O)[C@H](C(=O)O)c3ccsc3)C(=O)N2[C@H]1C(=O)O [TICARCILLIN] | 4 (≈ 10.4 µM) | > 512 | > 512
C[C@@H](O)[C@H]1C(=O)N2C(C(=O)O)=C(SCCNC=N)C[C@H]12 [IMIPENEM ANHYDROUS] | – | 6 (≈ 20 µM) | 4 (≈ 13.4 µM)
CO[C@@]1(NC(=O)Cc2cccs2)C(=O)N2C(C(=O)O)=C(COC(N)=O)CS[C@@H]21 [CEFOXITIN] | 4 (≈ 9.36 µM) | 512 (≈ 1200 µM) | 256 (≈ 599 µM)
CC(C)(O/N=C(\C(=O)N[C@@H]1C(=O)N2C(C(=O)[O-])=C(C[n+]3ccccc3)CS[C@H]12)c1csc(N)n1)C(=O)O [CEFTAZIDIME] | 0.06 (≈ 0.11 µM) | 256 (≈ 468 µM) | 128 (≈ 234 µM)
CC1(C)S[C@@H]2[C@H](NC(=O)[C@H](N)c3ccc(O)cc3)C(=O)N2[C@H]1C(=O)O [AMOXICILLIN] | 4 (≈ 10.9 µM) | > 512 | > 512
C[C@@H](O)[C@H]1C(=O)N2C(C(=O)O)=C(S[C@@H]3CN[C@H](C(=O)Nc4cccc(C(=O)O)c4)C3)[C@H](C)[C@H]12 [ERTAPENEM] | 0.06 (≈ 0.126 µM) | 32 (≈ 67.3 µM) | 3 (≈ 6.31 µM)
CO/N=C(\C(=O)N[C@@H]1C(=O)N2C(C(=O)O)=C(COC(C)=O)CS[C@H]12)c1csc(N)n1 [CEFOTAXIME] | 0.12 (≈ 0.263 µM) | 512 (≈ 1120 µM) | 256 (≈ 562 µM)
CO/N=C(\C(=O)N[C@@H]1C(=O)N2C(C(=O)[O-])=C(C[N+]3(C)CCCC3)CS[C@H]12)c1csc(N)n1 [CEFEPIME] | – | 64 (≈ 133 µM) | 16 (≈ 33.3 µM)
C[C@H]1[C@H](NC(=O)/C(=N\OC(C)(C)C(=O)O)c2csc(N)n2)C(=O)N1S(=O)(=O)O [AZTREONAM] | – | 64 (≈ 147 µM) | 0.25 (≈ 0.574 µM)
CCN1CCN(C(=O)N[C@@H](C(=O)N[C@@H]2C(=O)N3[C@@H]2SC(C)(C)[C@@H]3C(=O)O)c2ccccc2)C(=O)C1=O [PIPERACILLIN] | 1 (≈ 1.93 µM) | > 512 | 512 (≈ 989 µM)
